# Measurements: ChEMBL document CHEMBL1154706, “Novel substituted and fused pyrrolizine derivatives: synthesis, anti-inflammatory and ulcerogenecity studies” (Eur J Med Chem, 2010)
# System: Rattus norvegicus
# Experiment: Gastrointestinal toxicity in albino rat assessed ulcer index at 39.23 […], po
# Assay type: organism-based
# Conditions: in vivo
# Method in brief: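 Adult albino rats of both sexes (120–150 g), five per group, fasted 20 h before dosing. Compounds given orally as a suspension in 1% Tween; controls received vehicle. Dosed on three consecutive days with fasting/feeding cycles, then killed on day 4. Stomach opened along the greater curvature and rinsed with saline. Red spots counted and severity scored 0–4. Ulcer index derived from % incidence/10, mean ulcer number and mean severity.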
row,Compound,UI
1,O=C(O)CCc1nc(=O)c2c3n(c(C(=O)Nc4ccccc4)c2[nH]1)CCC3,16.66
2,O=C(O)CCc1nc(=O)c2c3n(c(C(=O)Nc4ccc(Cl)cc4)c2[nH]1)CCC3,15.66
3,O=C(O)/C=C\c1nc(=O)c2c3n(c(C(=O)Nc4ccccc4)c2[nH]1)CCC3,17.46
4,O=C(O)/C=C\c1nc(=O)c2c3n(c(C(=O)Nc4ccc(Cl)cc4)c2[nH]1)CCC3,17.09
5,CC(C)Cc1ccc(C(C)C(=O)Nc2c(C#N)c3n(c2C(=O)Nc2ccccc2)CCC3)cc1 (racemic),0
6,CC(C(=O)Nc1c(C#N)c2n(c1C(=O)Nc1ccc(Cl)cc1)CCC2)c1cccc(C(=O)c2ccccc2)c1 (racemic),3.6
7,Cc1ccc(NC(=O)c2c3[nH]c(CCC(=O)O)nc(=O)c3c3n2CCC3)cc1,17.91
8,O=C(c1ccccc1)c1ccc2n1CCC2C(=O)O (stereo not drawn) [KETOROLAC],11.6
9,Cc1ccc(NC(=O)c2c(NC(=O)C(C)c3cccc(C(=O)c4ccccc4)c3)c(C#N)c3n2CCC3)cc1 (racemic),3.6
10,Cc1ccc(NC(=O)c2c(NC(=O)C(C)c3ccc(CC(C)C)cc3)c(C#N)c3n2CCC3)cc1 (racemic),3.2
11,Cc1ccc(NC(=O)c2c3[nH]c(/C=C\C(=O)O)nc(=O)c3c3n2CCC3)cc1,18.3
12,CC(C)Cc1ccc(C(C)C(=O)Nc2c(C#N)c3n(c2C(=O)Nc2ccc(Cl)cc2)CCC3)cc1 (racemic),0
13,CC(C(=O)Nc1c(C#N)c2n(c1C(=O)Nc1ccccc1)CCC2)c1cccc(C(=O)c2ccccc2)c1 (racemic),0
